In ChEMBL document CHEMBL1144581, “alpha-Amino acid derivatives as proton pump inhibitors and potent anti-ulcer agents” (2007):
Calls of active or inactive are those of the source. No cut-off for these calls is given here.

Experiments:
Rattus norvegicus [1] = species on record: Rattus norvegicus; experiment: Inhibition of p-NPPase in Sprague-Dawley rat microsomal vesicles at 30 uM in presence of 3.0 mM of p-NPP; format: microsomes; conditions: Microsome
In short: (§1)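 Rat gastric microsomes were assayed in 10 mM PIPES/Tris pH 7.0 with 5 mM KCl. Compound was preincubated 30 min at 37 °C. p-NPP at 1.0, 3.0 or 5.0 mM was added and incubated 20 min at 37 °C, then stopped with 0.5 N NaOH. p-Nitrophenol release was read at 410 nm; % inhibition vs control.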

Rattus norvegicus [2] = species on record: Rattus norvegicus; experiment: Inhibition of gastric H+/K(+)-ATPase activity in Sprague-Dawley rat microsomal vesicles at 30 uM in presence of 0.3 mM of ATP; format: microsomes; conditions: Stomach, Microsome
In short: (§2)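 Rat gastric microsomes were prepared by density gradient and differential centrifugation. The medium held 40 mM Tris-HCl pH 7.4, 2 mM MgCl2, 10 mM KCl (water for blank) and […] vesicular protein. Compound was preincubated 30 min at 37 °C. Tris-ATP at 0.3, 1.0 or 3 mM was then added for 20 min and stopped with chilled 10% TCA. Released Pi was read at 530 nm; % inhibition vs control.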

Rattus norvegicus [3] = species on record: Rattus norvegicus; experiment: Inhibition of gastric H+/K(+)-ATPase activity in Sprague-Dawley rat microsomal vesicles at 30 uM in presence of 3.0 mM of ATP; format: microsomes; conditions: Stomach, Microsome; in short: as §2
Rattus norvegicus [4] = species on record: Rattus norvegicus; experiment: Inhibition of p-NPPase in Sprague-Dawley rat microsomal vesicles at 30 uM in presence of 5.0 mM of p-NPP; format: microsomes; conditions: Microsome; in short: as §1
Rattus norvegicus [5] = species on record: Rattus norvegicus; experiment: Inhibition of gastric H+/K(+)-ATPase activity in Sprague-Dawley rat microsomal vesicles at 3 uM in presence of 1.0 mM of ATP; format: microsomes; conditions: Stomach, Microsome; in short: as §2
Rattus norvegicus [6] = species on record: Rattus norvegicus; experiment: Inhibition of gastric H+/K(+)-ATPase activity in Sprague-Dawley rat microsomal vesicles at 3 uM in presence of 0.3 mM of ATP; format: microsomes; conditions: Stomach, Microsome; in short: as §2
Rattus norvegicus [7] = species on record: Rattus norvegicus; experiment: Inhibition of p-NPPase in Sprague-Dawley rat microsomal vesicles at 100 uM in presence of 5.0 mM of p-NPP; format: microsomes; conditions: Microsome; in short: as §1
Rattus norvegicus [8] = species on record: Rattus norvegicus; experiment: Inhibition of gastric H+/K(+)-ATPase activity in Sprague-Dawley rat microsomal vesicles at 3 uM in presence of 3.0 mM of ATP; format: microsomes; conditions: Stomach, Microsome; in short: as §2
Rattus norvegicus [9] = species on record: Rattus norvegicus; experiment: Inhibition of gastric H+/K(+)-ATPase activity in Sprague-Dawley rat microsomal vesicles at 10 uM in presence of 0.3 mM of ATP; format: microsomes; conditions: Stomach, Microsome; in short: as §2
Rattus norvegicus [10] = species on record: Rattus norvegicus; experiment: Inhibition of gastric H+/K(+)-ATPase activity in Sprague-Dawley rat microsomal vesicles at 10 uM in presence of 1.0 mM of ATP; format: microsomes; conditions: Stomach, Microsome; in short: as §2
Rattus norvegicus [11] = species on record: Rattus norvegicus; experiment: Inhibition of p-NPPase in Sprague-Dawley rat microsomal vesicles at 10 uM in presence of 1.0 mM of p-NPP; format: microsomes; conditions: Microsome; in short: as §1
Rattus norvegicus [12] = species on record: Rattus norvegicus; experiment: Inhibition of p-NPPase in Sprague-Dawley rat microsomal vesicles at 30 uM in presence of 1.0 mM of p-NPP; format: microsomes; conditions: Microsome; in short: as §1
Rattus norvegicus [13] = species on record: Rattus norvegicus; experiment: Inhibition of gastric proton pump activity of gastric H(+)/K(+) ATPase in Sprague-Dawley rat microsomal vesicles after washing at 10 uM; format: microsomes; conditions: Stomach, Microsome
Rattus norvegicus [14] = species on record: Rattus norvegicus; experiment: Inhibition of p-NPPase in Sprague-Dawley rat microsomal vesicles at 10 uM in presence of 3.0 mM of p-NPP; format: microsomes; conditions: Microsome; in short: as §1
Rattus norvegicus [15] = species on record: Rattus norvegicus; experiment: Inhibition of p-NPPase in Sprague-Dawley rat microsomal vesicles at 3 uM in presence of 1.0 mM of p-NPP; format: microsomes; conditions: Microsome; in short: as §1
Rattus norvegicus [16] = species on record: Rattus norvegicus; experiment: Inhibition of gastric H+/K(+)-ATPase activity in Sprague-Dawley rat microsomal vesicles at 10 uM in presence of 3.0 mM of ATP; format: microsomes; conditions: Stomach, Microsome; in short: as §2
Rattus norvegicus [17] = species on record: Rattus norvegicus; experiment: Inhibition of gastric proton pump activity of gastric H(+)/K(+) ATPase in Sprague-Dawley rat microsomal vesicles before washing at 10 uM; format: microsomes; conditions: Stomach, Microsome
Rattus norvegicus [18] = species on record: Rattus norvegicus; experiment: Inhibition of p-NPPase in Sprague-Dawley rat microsomal vesicles at 10 uM in presence of 5.0 mM of p-NPP; format: microsomes; conditions: Microsome; in short: as §1
Rattus norvegicus [19] = experiment: Antisecretory activity in rat pylorus ligation-induced ulcer model assessed as inhibition of free acidity of gastric juice at 10 mg/kg; format: functional, organism-based; parameters: dose 10 mg/kg
In short: (§3)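 Sprague Dawley rats (130-150 g) fasted 24 h with water ad libitum; pylorus ligated through a midline incision under ether anesthesia. Dosing oral, 1 h before ligation. Gastric juice free and total acidity titrated against 0.01 N NaOH, with Topfer's reagent and phenolphthalein as indicators. Values expressed as ratio of percent inhibition, treated vs control group.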

Rattus norvegicus [20] = species on record: Rattus norvegicus; experiment: Inhibition of gastric H+/K(+)-ATPase activity in Sprague-Dawley rat microsomal vesicles at 30 uM in presence of 1.0 mM of ATP; format: microsomes; conditions: Stomach, Microsome; in short: as §2
Rattus norvegicus [21] = experiment: Antisecretory activity in rat pylorus ligation-induced ulcer model assessed as inhibition of total acidity of gastric juice at 20 mg/kg; format: functional, organism-based; parameters: dose 20 mg/kg; in short: as §3
Rattus norvegicus [22] = species on record: Rattus norvegicus; experiment: Inhibition of p-NPPase in Sprague-Dawley rat microsomal vesicles at 3 uM in presence of 3.0 mM of p-NPP; format: microsomes; conditions: Microsome; in short: as §1
Rattus norvegicus [23] = species on record: Rattus norvegicus; experiment: Inhibition of p-NPPase in Sprague-Dawley rat microsomal vesicles at 1000 uM in presence of 1.0 mM of p-NPP; format: microsomes; conditions: Microsome; in short: as §1
Rattus norvegicus [24] = species on record: Rattus norvegicus; experiment: Inhibition of gastric H+/K(+)-ATPase activity in Sprague-Dawley rat microsomal vesicles at 300 uM in presence of 1.0 mM of ATP; format: microsomes; conditions: Stomach, Microsome; in short: as §2
Rattus norvegicus [25] = species on record: Rattus norvegicus; experiment: Inhibition of p-NPPase in Sprague-Dawley rat microsomal vesicles at 1000 uM in presence of 3.0 mM of p-NPP; format: microsomes; conditions: Microsome; in short: as §1
Rattus norvegicus [26] = species on record: Rattus norvegicus; experiment: Inhibition of p-NPPase in Sprague-Dawley rat microsomal vesicles at 300 uM in presence of 1.0 mM of p-NPP; format: microsomes; conditions: Microsome; in short: as §1
Rattus norvegicus [27] = species on record: Rattus norvegicus; experiment: Inhibition of gastric H+/K(+)-ATPase activity in Sprague-Dawley rat microsomal vesicles at 1000 uM in presence of 3.0 mM of ATP; format: microsomes; conditions: Stomach, Microsome; in short: as §2
Rattus norvegicus [28] = species on record: Rattus norvegicus; experiment: Inhibition of gastric H+/K(+)-ATPase activity in Sprague-Dawley rat microsomal vesicles at 1000 uM in presence of 0.3 mM of ATP; format: microsomes; conditions: Stomach, Microsome; in short: as §2
Rattus norvegicus [29] = species on record: Rattus norvegicus; experiment: Inhibition of p-NPPase in Sprague-Dawley rat microsomal vesicles at 100 uM in presence of 3.0 mM of p-NPP; format: microsomes; conditions: Microsome; in short: as §1
Rattus norvegicus [30] = species on record: Rattus norvegicus; experiment: Inhibition of gastric H+/K(+)-ATPase activity in Sprague-Dawley rat microsomal vesicles at 100 uM in presence of 1.0 mM of ATP; format: microsomes; conditions: Stomach, Microsome; in short: as §2
Rattus norvegicus [31] = species on record: Rattus norvegicus; experiment: Inhibition of gastric H+/K(+)-ATPase activity in Sprague-Dawley rat microsomal vesicles at 100 uM in presence of 3.0 mM of ATP; format: microsomes; conditions: Stomach, Microsome; in short: as §2
Rattus norvegicus [32] = species on record: Rattus norvegicus; experiment: Inhibition of p-NPPase in Sprague-Dawley rat microsomal vesicles at 300 uM in presence of 3.0 mM of p-NPP; format: microsomes; conditions: Microsome; in short: as §1
Rattus norvegicus [33] = species on record: Rattus norvegicus; experiment: Inhibition of gastric H+/K(+)-ATPase activity in Sprague-Dawley rat microsomal vesicles at 100 uM in presence of 0.3 mM of ATP; format: microsomes; conditions: Stomach, Microsome; in short: as §2
Rattus norvegicus [34] = species on record: Rattus norvegicus; experiment: Inhibition of p-NPPase in Sprague-Dawley rat microsomal vesicles at 100 uM in presence of 1.0 mM of p-NPP; format: microsomes; conditions: Microsome; in short: as §1
Rattus norvegicus [35] = species on record: Rattus norvegicus; experiment: Inhibition of gastric H+/K(+)-ATPase activity in Sprague-Dawley rat microsomal vesicles at 300 uM in presence of 3.0 mM of ATP; format: microsomes; conditions: Stomach, Microsome; in short: as §2
Rattus norvegicus [36] = species on record: Rattus norvegicus; experiment: Antisecretory activity in rat pylorus ligation-induced ulcer model determined by ratio of free acidity inhibition in drug treated to untreated control; format: functional; in short: as §3
Rattus norvegicus [37] = species on record: Rattus norvegicus; experiment: Inhibition of gastric H+/K(+)-ATPase activity in Sprague-Dawley rat microsomal vesicles at 300 uM in presence of 0.3 mM of ATP; format: microsomes; conditions: Stomach, Microsome; in short: as §2
Rattus norvegicus [38] = species on record: Rattus norvegicus; experiment: Antisecretory activity in rat pylorus ligation-induced ulcer model determined by ratio of total acidity inhibition in drug treated to untreated control; format: functional; in short: as §3
Rattus norvegicus [39] = species on record: Rattus norvegicus; experiment: Inhibition of gastric H+/K(+)-ATPase activity in Sprague-Dawley rat microsomal vesicles at 10 umol; format: microsomes; conditions: Stomach, Microsome; in short: as §2
Rattus norvegicus [40] = species on record: Rattus norvegicus; experiment: Inhibition of gastric H+/K(+)-ATPase activity in Sprague-Dawley rat microsomal vesicles at 1000 uM in presence of 1.0 mM of ATP; format: microsomes; conditions: Stomach, Microsome; in short: as §2
Rattus norvegicus [41] = experiment: Antisecretory activity in rat pylorus ligation-induced ulcer model assessed as inhibition of free acidity of gastric juice at 20 mg/kg; format: functional, organism-based; parameters: dose 20 mg/kg; in short: as §3

Row | SMILES | inhibition (Rattus norvegicus [1]) | inhibition (Rattus norvegicus [2]) | inhibition (Rattus norvegicus [3]) | inhibition (Rattus norvegicus [4]) | inhibition (Rattus norvegicus [5]) | inhibition (Rattus norvegicus [6]) | inhibition (Rattus norvegicus [7]) | inhibition (Rattus norvegicus [8]) | inhibition (Rattus norvegicus [9]) | inhibition (Rattus norvegicus [10]) | inhibition (Rattus norvegicus [11]) | inhibition (Rattus norvegicus [12]) | inhibition (Rattus norvegicus [14]) | inhibition (Rattus norvegicus [15]) | inhibition (Rattus norvegicus [16]) | inhibition (Rattus norvegicus [18]) | inhibition (Rattus norvegicus [20]) | Activity (Rattus norvegicus [21]) | inhibition (Rattus norvegicus [22]) | also measured
1 | COc1ccc2[nH]c([S+]([O-])Cc3ncc(C)c(OC)c3C)nc2c1 (stereo not given) | 78% | 75% | 76% | 79% | 38% | 38% | 96% | 34% | 56% | 51% | 54% | 77% | 52% | 28% | 53% | 48% | 71% | Active | 28% | inhibition (Rattus norvegicus [13]): 90%; inhibition (Rattus norvegicus [17]): 60%; Activity (Rattus norvegicus [19]): Active
2 | O=C1N[C@H](C(=O)O)[C@H](/C=C/c2ccccc2)O1 (relative stereo) | 8% | 27% | 34% | 13% | 12% | 20% | 16% | 25% | 23% | 28% | 16% | 33% | 16% | 13% | 30% | 5% | 12% | Active | 26% | inhibition (Rattus norvegicus [23]): 85%; inhibition (Rattus norvegicus [24]): 51%; inhibition (Rattus norvegicus [25]): 38%; inhibition (Rattus norvegicus [26]): 56%; inhibition (Rattus norvegicus [27]): 50%; inhibition (Rattus norvegicus [28]): 67%; inhibition (Rattus norvegicus [29]): 18%; inhibition (Rattus norvegicus [30]): 16%; inhibition (Rattus norvegicus [31]): 28%; inhibition (Rattus norvegicus [32]): 35%; inhibition (Rattus norvegicus [33]): 32%; inhibition (Rattus norvegicus [34]): 42%; inhibition (Rattus norvegicus [35]): 46%; Activity (Rattus norvegicus [36]): 0.96; inhibition (Rattus norvegicus [37]): 51%; Activity (Rattus norvegicus [38]): 1.07; inhibition (Rattus norvegicus [39]): 59%; inhibition (Rattus norvegicus [40]): 55%; Activity (Rattus norvegicus [41]): Active
